ASAP1 inh = ASAP1 ArfGAP inhibition; Q9ULH1; ASAP1-stimulated ARF1 GTP hydrolysis, GDP FP detection; inhibition, % at 16.5 µM; hit rate 0.19% among 360,000; in the data active means inhibition above about 25%;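 further: 0% = vehicle with enzyme and substrate and 100% = no enzyme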
MsrA inh = inhibitors of bovine MsrA; AID 651718; hit rate 0.75% among 360,000; inhibition, % at 15.5 µM; purified bovine MsrA, absorbance read-out; in the data active means inhibition above about 4.5%;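 further: 0% = vehicle wells with enzyme and 100% = reference inhibitor wells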
sPLA2-III inh = Inhibits HGIII-sPLA2 liposome hydrolysis, primary screen. Q9NZ20. QFRET BODIPY PC-A2 liposome hydrolysis, fluorescence. inhibition, % at 12.2 µM. hit rate 0.56% among 370,000. AID 743126;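 active means inhibition above mean plus 3 SD of compounds lying within the high and low control bounds, cut at about 19% in these data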;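 further: 0% = median of test compound wells and 100% = no enzyme DMSO wells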
Target sequence (Q9NZ20 whole entry, looked up): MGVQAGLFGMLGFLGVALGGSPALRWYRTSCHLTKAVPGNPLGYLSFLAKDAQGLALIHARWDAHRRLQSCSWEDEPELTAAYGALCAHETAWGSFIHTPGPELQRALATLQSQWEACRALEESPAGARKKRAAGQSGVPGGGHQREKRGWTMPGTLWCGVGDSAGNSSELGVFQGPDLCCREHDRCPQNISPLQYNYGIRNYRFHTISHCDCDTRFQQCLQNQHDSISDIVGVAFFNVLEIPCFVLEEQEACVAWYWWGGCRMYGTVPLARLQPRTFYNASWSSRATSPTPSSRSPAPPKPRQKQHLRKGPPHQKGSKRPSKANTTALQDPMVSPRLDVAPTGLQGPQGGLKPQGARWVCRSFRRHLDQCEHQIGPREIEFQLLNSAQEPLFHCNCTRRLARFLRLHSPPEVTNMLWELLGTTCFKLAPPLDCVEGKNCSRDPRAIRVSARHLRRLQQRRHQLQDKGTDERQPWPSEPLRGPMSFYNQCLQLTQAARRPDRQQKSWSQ
NR1D1 modulator = modulates human Rev-erb alpha binding to DNA; Rev-erbα–FITC-DNA binding, fluorescence polarization, 90 min; activity, % at 10 µM; hit rate 0.79% among 370,000;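 active means activity above about 14%, limit read from the data; passing the limit was not always enough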;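 further: 0% = DMSO wells with 35 nM protein and 100% = DMSO wells with 750 nM protein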
ARFGAP1 inh = inhibitors of rat ARFGAP1; hit rate 0.26% among 360,000; Arfgap1-stimulated ARF1 GTP hydrolysis, GDP FP detection; Q62848; inhibition, % at 16.5 µM;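 active means inhibition above a per-plate limit, mean inhibition of low control wells plus 3 SD, cut at about 25% in these data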;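 further: 0% = DMSO wells with enzyme and 100% = wells lacking Arfgap1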
Target sequence (Q62848 1-136 limits assumed): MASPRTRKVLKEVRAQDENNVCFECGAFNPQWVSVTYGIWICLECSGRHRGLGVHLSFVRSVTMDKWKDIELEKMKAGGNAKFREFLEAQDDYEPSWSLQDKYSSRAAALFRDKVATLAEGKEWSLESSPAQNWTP
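Material: rat Arfgap1 GAP domain (His6, aa 1-136), purified enzyme. Also added: human ARF1(Δ1-17)-GTP substrate. Compound dosing: 16.5 µM single point, 1.26% DMSO. Timing: enzyme reaction 120 min at 25 °C after 20 min preincubation. Signal: GDP detection by fluorescence polarization. Read-out basis: percent inhibition of GAP-stimulated GDP formation, scaled between DMSO and no-Arfgap1 medians.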
bovine MsrA act = bovine methionine sulfoxide reductase A activation. purified bovine MsrA, absorbance read-out. activation, % at 10.6 µM. hit rate 0.3% among 360,000. AID 602163; in the data active means activation above about 7.5%;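 further: 0% = vehicle and 100% = reference activator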
sPLA2 confirm = human GIII-sPLA2 inhibition, confirmation; AID 743280; recombinant hGIII-sPLA2, BODIPY PC-A2 QFRET fluorescence; hit rate 34% among 2,000; shares compounds with sPLA2-III inh; inhibition, % at 12.2 µM;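 active means mean inhibition across triplicates above the hit cutoff set in the earlier primary screen, cut at about 19% in these data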;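 further: 0% = enzyme with DMSO and 100% = DMSO wells lacking enzyme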
BODIPY interf = counter-screen for HGIII-sPLA2 inhibitors: 535nm fluorescence interference; shares compounds with sPLA2-III inh; BODIPY FL product fluorescence interference, QFRET; inhibition, % at 12.2 µM; hit rate 8.5% among 2,000;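 active means average inhibition above the solvent-only control mean plus 3 SD, cut at about 6% in these data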;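 further: 0% = DMSO with substrate plus product and 100% = DMSO with substrate alone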
BODIPY interf DR = 535nm optical interference dose response, HGIII-sPLA2 counter-screen; shares compounds with sPLA2-III inh; BODIPY FL product fluorescence interference, cell-free; IC50, µM; 240 tested, under 10 active;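 active means IC50 at or below 10 µM; inactive means IC50 above 10 µM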
* = called active by the depositor; . = not tested or not shown. Only some compounds are listed: those with a hit (about 2.7% of all), similar ones and a draw of the others.

SMILES	ASAP1 inh	MsrA inh	sPLA2-III inh	NR1D1 modulator	ARFGAP1 inh	bovine MsrA act	sPLA2 confirm	BODIPY interf	others
COC(=O)C[C@H]1CC[C@@H]2[C@H](COc3ccc(NC(=O)C(C)C)cc3C(=O)N2C)O1	.	.	19*	0	.	.	0	-6
S=C(NCc1ccco1)NCC(c1ccco1)N1CCCCC1 (stereo not drawn)	15	-1	23*	-5	9	-13	27*	-9
Cc1cc(C(=O)NNC(=S)Nc2cccc(C(F)(F)F)c2)nn1C	13	1	47*	-1	5	-1	42*	2	BODIPY interf DR=>122
Cc1ccccc1NC(=O)N(C)[C@H]1C[C@H]2c3[nH]c4c(-c5ccccc5)cccc4c3CCN2C[C@H]1[C@H](C)O	.	.	-3	6	.	.	.	.
c1ccc2c(c1)c1c3n2CCNC3CCC1 (stereo not drawn)	8	0	26*	1	0	-3	30*	0	BODIPY interf DR=>122
CCN(c1ccc(C)cc1)S(=O)(=O)c1nnc(NC(=O)c2ccco2)s1	9	4	-9	-1	1	-2	.	.
CCc1c(C)nc2c(-c3ccccc3)c[nH]n2c1=O	5	1	24*	1	16	-3	33*	5	BODIPY interf DR=>122
COc1ccc(CC(=O)NNC(=O)c2ccccn2)cc1	5	0	0	1	-11	-2	.	.
CC(C)(C)c1ccc(-c2nnc(SCC3CCCCO3)n2-c2ccc(Cl)cc2)cc1 (stereo not drawn)	.	.	-12	8	.	.	.	.
CC(C)(C)c1ccccc1NC(=O)Nc1nc(C(N)c2ccccc2Cl)cs1 (stereo not drawn)	16	-1	20*	-9	-8	-10	10	-3
COc1ccc(/C(C)=N/NC(=S)NCCc2ccccc2)c(O)c1	7	2	44*	2	9	-1	7	8.2*
c1ccc(CCNc2ccc3ncc(-c4cccc5ccccc45)n3n2)nc1	0	0	-5	-3	-3	-2	.	.
Cc1cc(C)c(C)c(N=Nc2nc3ccccc3n2C)c1C	5	2	21*	3	12	-9	39*	-3	BODIPY interf DR=>122
O=C(CSc1nnc(-c2ccc(Cl)cc2)n1Cc1ccco1)Nc1ccc(S(=O)(=O)Nc2nccs2)cc1	.	.	-10	2	.	.	.	.
CCOC(=O)N1CCN(C(=O)CCl)CC1	1	1	5	-2	-1	-3	.	.
CC(=O)Nc1ccc(-c2csc(NNC(=O)c3ccccc3)n2)cc1	8	1	33*	1	-10	2	22*	4
Cn1cccc1CC(=O)NNC(=S)Nc1ccccc1Cl	3	0	25*	5	3	-6	29*	-3	BODIPY interf DR=>122
N#CCC[C@@H]1CC[C@]2(CCCN(C(=O)c3ccccc3)C2)O1	.	.	16	-2	.	.	.	.
CNc1ncnc2c1ncn2[C@H]1CN(Cc2ccc3c(c2)OCO3)C[C@@H](CO)O1	2	1	3	-1	-5	0	.	.
O=C(CCN1C(=O)/C(=C/c2ccccc2Cl)SC1=S)NNC(=O)c1ccccc1O	1	0	20*	-6	2	-1	30*	1	BODIPY interf DR=>122
O=C(Nc1nnc([C@@H]2C[C@H](O)[C@@H](CO)O2)s1)c1ccccc1Cl	2	0	20*	0	21	0	0	-2
CCn1c(-c2nn(-c3ccccc3)ccc2=O)n[nH]c1=S	7	2	24*	2	3	0	3	-3
Cn1c(=O)c2[nH]c(=S)n(Cc3ccccc3)c2n(C)c1=O	3	1	23*	-1	3	-1	8	1
C[C@H](O)[C@@H]1CN2CCc3c([nH]c4c(-c5ccc6c(c5)OCO6)cccc34)[C@@H]2C[C@@H]1N(C)C(=O)c1ccccc1F	.	.	-13	1	.	.	.	.
Nc1ccc(O)c2c1C(=O)c1ccccc1C2=O	-8	0	1	-37	-22	-2	.	.
SMILES	ASAP1 inh	MsrA inh	sPLA2-III inh	NR1D1 modulator	ARFGAP1 inh	bovine MsrA act	sPLA2 confirm	BODIPY interf	others
CNc1cc(OC)c(C(=O)N[C@@H]2CCN(Cc3ccccc3)[C@@H]2C)cc1Cl	.	.	.	-1	.	.	.	.
CCC(C)NS(=O)(=O)c1ccc(NC(=O)c2cccs2)cc1 (stereo not drawn)	4	-1	-9	4	3	-1	.	.
Cn1c2ccc(F)cc2c2ncn(CC3CCCO3)c(=O)c21 (stereo not drawn)	-3	1	21*	-1	7	-2	-1	-5
NC(=O)c1ccc[n+](Cc2ccccc2)c1	-15	0	19*	0	0	-5	1	-6
O=c1c2ccccc2oc2ccccc12	9	1	0	-2	0	-2	.	.
Cc1ccc(-n2c(SCC(=O)NN=Cc3ccc(-c4ccccc4)cc3)nnc2-c2ccccc2)cc1	.	.	6	-5	.	.	.	.
CC(=O)Nc1ccc2nc(NC(=O)COc3ccccc3)sc2c1	2	0	3	3	18	2	.	.
O=C1c2ccccc2C(=O)c2c1cccc2N1CCOCC1	1	1	22*	-12	15	-1	32*	5	BODIPY interf DR=>122
O=[N+]([O-])c1cccc(C2=Nn3c(nnc3-c3ccccc3)SC2)c1	.	.	-2	-1	.	.	.	.
CCN1CCCCC(NC(=O)c2cccc(C(F)(F)F)c2)C1=O (stereo not drawn)	.	.	0	-4	.	.	.	.
CC1(C)CC(N2CCN(Cc3ccccc3)CC2)=CC(=[N+]2CCCCC2)C1	-3	4	4	3	8	-12	.	.
COc1cc(CC(NC(C)=O)C(=O)NC2CCN(c3c(Cc4ccccc4)c(C)nc4ncnn34)CC2)cc(OC)c1 (stereo not drawn)	-10	0	22*	-2	-2	-2	-2	-32
CCOC(=O)N1CCN(C(=O)C[C@@H]2C[C@@]3(C(=O)OC)CC(C)(C)CC=C3N(Cc3cccc4ccccc34)C2=O)CC1	8	-1	-15	-3	1	.	.	.
C/C(=N\NC(=S)NC1CCCCC1)c1ccc(C#N)cc1	6	1	26*	4	0	-3	16	-1
Cn1c(N)c(C(=O)COC(=O)C2(c3ccc(F)cc3)CCCC2)c(=O)n(C)c1=O	1	2	-9	-4	6	3	.	.
C[n+]1ccccc1/C=C/c1ccc(F)c(F)c1	-1	4	1	5	1	-2	.	.
Oc1cccc2ccc(/C=C/c3ccccc3Br)nc12	7	2	26*	3	5	-2	6	-1
CCCCn1c(-c2csc(CC)c2)n[nH]c1=S	-17	0	20*	-3	-12	-2	25*	-2
COc1ccc(-n2cnc3c(N)nc(N)nc32)cc1	7	1	20*	-7	-6	-4	-2	-5
